Data from ChEMBL document CHEMBL3352311, “Discovery of novel 3-benzylquinazolin-4(3H)-ones as potent vasodilative agents” (Bioorg Med Chem Lett, 2014).
Blank lines part the entries; values can stand above or below the compound they belong to. Calls of active or inactive are those of the source. No cut-off for these calls is given here.

Key:
[1] = Vasodilative activity in isolated Sprague-Dawley rat mesenteric arterial ring assessed as reduction in KCl-induced contraction by wire myograph method; type: functional; settings: Mesenteric artery
Method in brief: (§1)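 Isolated rat mesenteric arterial rings were precontracted with 60 mM KCl MOPS solution and then exposed to the compound. Relaxation was expressed as pEC50 and Emax (%), given as mean ± deviation. DMSO served as vehicle control and nitrendipine as reference.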

[2] = Vasodilative activity in isolated Sprague-Dawley rat mesenteric arterial ring assessed as reduction in KCl-induced contraction by wire myograph method relative to control; type: functional; settings: Mesenteric artery; method in brief: as §1
Rattus norvegicus [3] = experiment: Antihypertensive activity in spontaneously hypertensive rat assessed as reduction in diastolic blood pressure at 2 mg/kg, po measured after 1 hr; type: functional, Artery
Method in brief: (§2)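 Oral dosing in spontaneously hypertensive rats, n = 8 per group. Vehicle was NMP/PEG400/H2O 1:7:2 at 5 ml/kg, and vehicle alone served as control. DBP and SBP (mmHg) were recorded before dosing (0 h) and 1 h after. The reported value is the reduction from the 0 h reading. Doses tested ranged from 0.5 to 8.0 mg/kg, with nitrendipine 2.0 mg/kg as positive drug.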

Rattus norvegicus [4] = experiment: Antihypertensive activity in spontaneously hypertensive rat assessed as reduction in systolic blood pressure at 2 mg/kg, po measured after 1 hr; type: functional, Artery; method in brief: as §2
Rattus norvegicus [5] = experiment: Antihypertensive activity in spontaneously hypertensive rat assessed as reduction in diastolic blood pressure at 4 mg/kg, po measured after 1 hr; type: functional, Artery; method in brief: as §2
Rattus norvegicus [6] = experiment: Antihypertensive activity in spontaneously hypertensive rat assessed as reduction in systolic blood pressure at 4 mg/kg, po measured after 1 hr; type: functional, Artery; method in brief: as §2
[7] = Vasodilative activity in isolated Sprague-Dawley rat mesenteric arterial ring assessed as reduction in phenylephrine-induced contraction at 1 to 10 uM pre-incubated for 30 mins before phenylephrine addition by wire myograph method; type: functional; settings: Mesenteric artery
Method in brief: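 Rat mesenteric artery segments were pretreated with compound at 10^-5 M or 10^-6 M for 30 min. Contraction induced by phenylephrine was then recorded.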

Rattus norvegicus [8] = experiment: Antihypertensive activity in spontaneously hypertensive rat assessed as reduction in diastolic blood pressure at 0.5 mg/kg, po measured after 1 hr; type: functional, Artery; method in brief: as §2
Rattus norvegicus [9] = experiment: Antihypertensive activity in spontaneously hypertensive rat assessed as reduction in diastolic blood pressure at 1 mg/kg, po measured after 1 hr; type: functional, Artery; method in brief: as §2
Rattus norvegicus [10] = experiment: Antihypertensive activity in spontaneously hypertensive rat assessed as reduction in diastolic blood pressure at 8 mg/kg, po measured after 1 hr; type: functional, Artery; method in brief: as §2
Rattus norvegicus [11] = experiment: Antihypertensive activity in spontaneously hypertensive rat assessed as reduction in systolic blood pressure at 0.5 mg/kg, po measured after 1 hr; type: functional, Artery; method in brief: as §2
Rattus norvegicus [12] = experiment: Antihypertensive activity in spontaneously hypertensive rat assessed as reduction in systolic blood pressure at 1 mg/kg, po measured after 1 hr; type: functional, Artery; method in brief: as §2
Rattus norvegicus [13] = experiment: Antihypertensive activity in spontaneously hypertensive rat assessed as reduction in systolic blood pressure at 8 mg/kg, po measured after 1 hr; type: functional, Artery; method in brief: as §2
Rattus norvegicus [14] = experiment: Antihypertensive activity in spontaneously hypertensive rat assessed as reduction in diastolic blood pressure at 4 mg/kg, po measured after 0.5 hrs; type: functional, Artery
Method in brief: (§3)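 Time course in spontaneously hypertensive rats given 4.0 mg/kg orally in NMP/PEG400/H2O 1:7:2 vehicle (5 ml/kg). A vehicle-only group was included. DBP and SBP were followed at successive times after dosing, and the reduction from the pre-dose blood pressure was reported.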

Rattus norvegicus [15] = experiment: Antihypertensive activity in spontaneously hypertensive rat assessed as reduction in diastolic blood pressure at 4 mg/kg, po measured after 2 hrs; type: functional, Artery; method in brief: as §3
Rattus norvegicus [16] = experiment: Antihypertensive activity in spontaneously hypertensive rat assessed as reduction in diastolic blood pressure at 4 mg/kg, po measured after 4 hrs; type: functional, Artery; method in brief: as §3
Rattus norvegicus [17] = experiment: Antihypertensive activity in spontaneously hypertensive rat assessed as reduction in diastolic blood pressure at 4 mg/kg, po measured after 6 hrs; type: functional, Artery; method in brief: as §3
Rattus norvegicus [18] = experiment: Antihypertensive activity in spontaneously hypertensive rat assessed as reduction in diastolic blood pressure at 4 mg/kg, po measured after 8 hrs; type: functional, Artery; method in brief: as §3
Rattus norvegicus [19] = experiment: Antihypertensive activity in spontaneously hypertensive rat assessed as reduction in systolic blood pressure at 4 mg/kg, po measured after 0.5 hrs; type: functional, Artery; method in brief: as §3
Rattus norvegicus [20] = experiment: Antihypertensive activity in spontaneously hypertensive rat assessed as reduction in systolic blood pressure at 4 mg/kg, po measured after 2 hrs; type: functional, Artery; method in brief: as §3
Rattus norvegicus [21] = experiment: Antihypertensive activity in spontaneously hypertensive rat assessed as reduction in systolic blood pressure at 4 mg/kg, po measured after 4 hrs; type: functional, Artery; method in brief: as §3
Rattus norvegicus [22] = experiment: Antihypertensive activity in spontaneously hypertensive rat assessed as reduction in systolic blood pressure at 4 mg/kg, po measured after 6 hrs; type: functional, Artery; method in brief: as §3
Rattus norvegicus [23] = experiment: Antihypertensive activity in spontaneously hypertensive rat assessed as reduction in systolic blood pressure at 4 mg/kg, po measured after 8 hrs; type: functional, Artery; method in brief: as §3
Rattus norvegicus [24] = experiment: Antihypertensive activity in orally dosed spontaneously hypertensive rat assessed as reduction in systolic blood pressure; type: functional, organism-based; settings: Artery; method in brief: as §2
Rattus norvegicus [25] = experiment: Antihypertensive activity in orally dosed spontaneously hypertensive rat assessed as reduction in diastolic blood pressure; type: functional, organism-based; settings: Artery; method in brief: as §2

- EC50 [1]: 0.501 µM
SMILES: COc1cc2ncn(Cc3cc(OC)c(OC)c(OC)c3)c(=O)c2cc1OC
- Emax [2]: 104%

- EC50 [1]: 3.16 µM
SMILES: COc1ccc(COc2ccc(Cn3cnc4cc(OC)c(OC)cc4c3=O)cc2OC)cc1OC
- Emax [2]: 99.7%

- EC50 [1]: 31.6 µM
SMILES: COc1cc(Cn2cnc3cc(OC)c(OC)cc3c2=O)ccc1O
- Emax [2]: 87.6%

- EC50 [1]: 39.8 µM
SMILES: COc1cc2ncn(Cc3ccccc3Cl)c(=O)c2cc1OC
- Emax [2]: 98.3%

- EC50 [1]: 100 µM
SMILES: O=c1c2ccc(F)cc2ncn1Cc1ccc(F)cc1
- Emax [2]: 78.3%

- EC50 [1]: 63.1 µM
SMILES: COc1cc2ncn(Cc3ccc([N+](=O)[O-])cc3)c(=O)c2cc1OC
- Emax [2]: 86.2%

- EC50 [1]: 10 µM
SMILES: COc1cc2ncn(Cc3ccc(OCc4ccc(F)cc4)c(Cl)c3)c(=O)c2cc1OC
- Emax [2]: 98.9%

- EC50 [1]: 7.94 µM
SMILES: COc1cc2ncn(Cc3ccc4c(c3)OCO4)c(=O)c2cc1OC
- Emax [2]: 98.6%

- EC50 [1]: 1 µM
SMILES: COc1cc2ncn(Cc3ccc(OCc4cccc(F)c4)c(OC)c3)c(=O)c2cc1OC
- Emax [2]: 99.6%

- EC50 [1]: 7.94 µM
SMILES: COc1cc2ncn(Cc3ccc(OCc4ccc(F)cc4)c(F)c3)c(=O)c2cc1OC
- Emax [2]: 99.1%

- EC50 [1]: 50.1 µM
SMILES: O=c1c2cc(Br)ccc2ncn1Cc1ccc(F)cc1
- Emax [2]: 96.4%

- EC50 [1]: 20 µM
SMILES: COc1ccc(Cn2cnc3cc4c(cc3c2=O)OCO4)cc1
- Emax [2]: 101%

- EC50 [1]: 50.1 µM
SMILES: COc1cc2ncn(Cc3ccc(C#N)cc3)c(=O)c2cc1OC
- Emax [2]: 85.6%

- EC50 [1]: 31.6 µM
SMILES: COc1cc2ncn(Cc3ccccc3C)c(=O)c2cc1OC
- Emax [2]: 97.3%

- EC50 [1]: 0.631 µM
SMILES: COc1cc2ncn(Cc3ccc(OCc4cccnc4)c(OC)c3)c(=O)c2cc1OC
- Emax [2]: 98.4%

- EC50 [1]: 63.1 µM
SMILES: COc1ccc(-n2cnc3cc(OC)c(OC)cc3c2=O)cc1
- Emax [2]: 96.3%

- EC50 [1]: 20 µM
SMILES: COc1cc2ncn(Cc3ccc(OCc4ccncc4)c(OC)c3)c(=O)c2cc1OC
- Emax [2]: 93.5%

- EC50 [1]: 0.00398 µM
SMILES: CCOC(=O)C1=C(C)NC(C)=C(C(=O)OC)C1c1cccc([N+](=O)[O-])c1 (stereo unspecified) [NITRENDIPINE]
- Emax [2]: 104%
- Activity (Rattus norvegicus [3]): 30 mmHg
- Activity (Rattus norvegicus [4]): 51 mmHg

- EC50 [1]: 0.398 µM
SMILES: COc1cc2ncn(Cc3ccc(OCc4ccccc4)c(OC)c3)c(=O)c2cc1OC
- Emax [2]: 103%
- Activity (Rattus norvegicus [5]): 19 mmHg
- Activity (Rattus norvegicus [6]): 48 mmHg
- Activity [7]: Active

- EC50 [1]: 31.6 µM
SMILES: COc1cc2ncn(Cc3ccc(OC)c(OCc4ccccc4)c3)c(=O)c2cc1OC
- Emax [2]: 95%

- EC50 [1]: 50.1 µM
SMILES: COc1ccc(Cn2cnc3cc(Cl)ccc3c2=O)cc1
- Emax [2]: 97%

- EC50 [1]: 12.6 µM
SMILES: COc1cc2ncn(Cc3ccc(OCc4ccc(Cl)cc4Cl)c(OC)c3)c(=O)c2cc1OC
- Emax [2]: 97.8%

- EC50 [1]: 79.4 µM
SMILES: COc1ccc(Cn2cnc3cc(F)ccc3c2=O)cc1
- Emax [2]: 87.7%

- EC50 [1]: 39.8 µM
SMILES: COc1cc2ncn(Cc3ccccc3)c(=O)c2cc1OC
- Emax [2]: 98.2%

- EC50 [1]: 25.1 µM
SMILES: COc1ccc(Cn2cnc3cc(OC)c(OC)cc3c2=O)cc1
- Emax [2]: 100%

- EC50 [1]: 0.251 µM
SMILES: COc1cc2ncn(Cc3ccc(OCc4ccc(F)cc4)c(OC)c3)c(=O)c2cc1OC
- Emax [2]: 103%
- Activity (Rattus norvegicus [5]): 34 mmHg
- Activity (Rattus norvegicus [3]): 18 mmHg
- Activity (Rattus norvegicus [6]): 60 mmHg
- Activity (Rattus norvegicus [4]): 41 mmHg
- Activity (Rattus norvegicus [8]): 9 mmHg
- Activity (Rattus norvegicus [9]): 15 mmHg
- Activity (Rattus norvegicus [10]): 43 mmHg
- Activity (Rattus norvegicus [11]): 12 mmHg
- Activity (Rattus norvegicus [12]): 28 mmHg
- Activity (Rattus norvegicus [13]): 64 mmHg
- Activity (Rattus norvegicus [14]): 20 mmHg
- Activity (Rattus norvegicus [15]): 23 mmHg
- Activity (Rattus norvegicus [16]): 17 mmHg
- Activity (Rattus norvegicus [17]): 10 mmHg
- Activity (Rattus norvegicus [18]): 0 mmHg
- Activity (Rattus norvegicus [19]): 46 mmHg
- Activity (Rattus norvegicus [20]): 42 mmHg
- Activity (Rattus norvegicus [21]): 36 mmHg
- Activity (Rattus norvegicus [22]): 21 mmHg
- Activity (Rattus norvegicus [23]): 2 mmHg
- Activity [7]: Active
- Activity (Rattus norvegicus [24]): Dose-dependent effect
- Activity (Rattus norvegicus [25]): Dose-dependent effect

- EC50 [1]: 63.1 µM
SMILES: O=c1c2ccc(Cl)cc2ncn1Cc1ccc(F)cc1
- Emax [2]: 101%

- EC50 [1]: 25.1 µM
SMILES: COc1cc2ncn(Cc3ccc(F)cc3)c(=O)c2cc1OC
- Emax [2]: 97.8%

- EC50 [1]: 100 µM
SMILES: COc1cc2ncn(Cc3ccc(OCc4ccc(F)cc4)cc3)c(=O)c2cc1OC
- Emax [2]: 50.3%
